Test results: ChEMBL document CHEMBL4765236, “Insights into the Antimicrobial Activity and Cytotoxicity of Engineered α-Helical Peptide Amphiphiles” (J Med Chem, 2016)
The source made the active and inactive calls. The calls are words filed in the database; no cut-off is given here.

Legend:
Escherichia coli [1] = test: Antibacterial activity against Escherichia coli ATCC 35150 assessed as bacterial growth inhibition incubated for 18 to 24 hrs by microtiter broth dilution method; assay type: functional; settings: time 18-24 hrs
How it was run: (§1)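 Log-phase cells (grown overnight at 37 °C, subcultured in MHB) diluted to 10^5 CFU/mL in MHB and mixed 1:1 with serial peptide dilutions prepared in 0.01% acetic acid/0.2% BSA. Incubated 37 °C for 18-24 h. MIC is the lowest concentration giving no growth by OD492. Reported as the average of 3-5 independent experiments.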

Salmonella paratyphi [2] = test: Antibacterial activity against Salmonella paratyphi A CICC 20501 assessed as bacterial growth inhibition incubated for 18 to 24 hrs by microtiter broth dilution method; assay type: functional, Salmonella enterica subsp. enterica serovar Paratyphi A; settings: Salmonella enterica, time 18-24 hrs
How it was run: (§2)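 Log-phase bacteria grown at 37 °C in MHB, diluted to 10^5 CFU/mL, mixed 1:1 with serial peptide dilutions (peptide diluted in 0.01% acetic acid, 0.2% BSA); 37 °C for 18-24 h. MIC read by OD492 as lowest concentration giving no growth; mean of 3-5 independent experiments.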

[3] = tested on: Salmonella enterica subsp. enterica serovar Paratyphi B; test: Antibacterial activity against Salmonella paratyphi B CICC 21495 assessed as bacterial growth inhibition incubated for 18 to 24 hrs by microtiter broth dilution method; assay type: functional; settings: time 18-24 hrs; how it was run: as §2
Salmonella paratyphi [4] = test: Antibacterial activity against Salmonella paratyphi C CICC 21512 assessed as bacterial growth inhibition incubated for 18 to 24 hrs by microtiter broth dilution method; assay type: functional; settings: Salmonella enterica, time 18-24 hrs; how it was run: as §2
Vibrio parahaemolyticus = test: Antibacterial activity against Vibrio parahaemolyticus CICC 21617 assessed as bacterial growth inhibition incubated for 18 to 24 hrs by broth dilution method; assay type: functional; settings: time 18-24 hrs; how it was run: as §1
Staphylococcus aureus [5] = test: Antibacterial activity against Staphylococcus aureus ATCC 29213 assessed as bacterial growth inhibition incubated for 18 to 24 hrs by microtiter broth dilution method; assay type: functional; settings: time 18-24 hrs; how it was run: as §1
Staphylococcus aureus [6] = test: Antibacterial activity against Staphylococcus aureus GIM 1.160 assessed as bacterial growth inhibition incubated for 18 to 24 hrs by microtiter broth dilution method; assay type: functional; settings: time 18-24 hrs; how it was run: as §1
Bacillus pumilus = test: Antibacterial activity against Bacillus pumilus CMCC 63202 assessed as bacterial growth inhibition incubated for 18 to 24 hrs by microtiter broth dilution method; assay type: functional; settings: time 18-24 hrs; how it was run: as §1
Candida albicans = test: Antifungal activity against Candida albicans ATCC 10231 assessed as fungal growth inhibition incubated for 18 to 24 hrs by microtiter broth dilution method; assay type: functional; settings: time 18-24 hrs; how it was run: as §1
Erythrocyte [7] = test: Hemolytic activity against human red blood cells assessed as concentration required to cause 10% hemoglobin release measured after 1 hr by microplate reader analysis; assay type: ADME, cell-based
How it was run: (§3)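 Fresh heparinized human RBCs washed three times in 10 mM PBS pH 7.4 and resuspended to about 1% (v/v) (5.4 × 10^8 cells/mL). Mixed 1:1 with peptide in PBS for 1 h at 37 °C, then centrifuged. Supernatant hemoglobin read at A540. PBS set as 0% and 0.1% Triton X-100 as 100% hemolysis. MHC is the concentration causing 10% hemolysis.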

[8] = Therapeutic index, ratio of MHC10 for human RBC to geometric mean of peptide MIC for Staphylococcus aureus ATCC 29213; assay type: toxicity; settings: human red blood cells (RBC), pooled result: one value given for 9 cell lines, strains, targets or settings, read-out: TI
How it was run: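 Therapeutic index = MHC (peptide concentration giving 10% hemolysis of human RBCs, 1 h, 37 °C, A540) divided by geometric mean of MICs from broth microdilution (10^5 CFU/mL in MHB, 37 °C, 18-24 h, OD492).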

Escherichia coli [9] = test: Antibacterial activity against Escherichia coli O157:H7 CICC 21530 assessed as bacterial growth inhibition incubated for 18 to 24 hrs in presence of 150 mM NaCl by microtiter broth dilution method (reference value: 0.85 to > 71.5 uM); assay type: functional; settings: time 18-24 hrs
Escherichia coli [10] = test: Antibacterial activity against Escherichia coli O157:H7 CICC 21530 assessed as bacterial growth inhibition incubated for 18 to 24 hrs in presence of 4.5 mM KCl by microtiter broth dilution method (reference value: 0.85 to > 71.5 uM); assay type: functional; settings: time 18-24 hrs
Escherichia coli [11] = test: Antibacterial activity against Escherichia coli O157:H7 CICC 21530 assessed as bacterial growth inhibition incubated for 18 to 24 hrs in presence of 6 mM NH4Cl by microtiter broth dilution method (reference value: 0.85 to > 71.5 uM); assay type: functional; settings: time 18-24 hrs
Escherichia coli [12] = test: Antibacterial activity against Escherichia coli O157:H7 CICC 21530 assessed as bacterial growth inhibition incubated for 18 to 24 hrs in presence of 1 mM MgCl2 by microtiter broth dilution method (reference value: 0.85 to > 71.5 uM); assay type: functional; settings: time 18-24 hrs
Escherichia coli [13] = test: Antibacterial activity against Escherichia coli O157:H7 CICC 21530 assessed as bacterial growth inhibition incubated for 18 to 24 hrs in presence of 2 mM CaCl2 by microtiter broth dilution method (reference value: 0.85 to > 71.5 uM); assay type: functional; settings: time 18-24 hrs
Cell membrane = test: Induction of cell membrane depolarization in Escherichia coli O157:H7 CICC 21530 assessed as increase in fluorescence intensity at 0.5 to 2 times MIC preincubated for 90 mins followed by KCl addition and measured after 15 to 30 mins by DiSC3-5 staining based fluorescence spectroscopic technique; assay type: subcellular; settings: time 105-120 min
RAW264.7 [14] = test: Antiinflammatory activity against mouse RAW264.7 cells assessed as inhibition of LPS-induced nitric oxide production measured after 24 hrs by Griess reagent based ELISA; assay type: functional, cell-based; settings: dose 0.5-64 µM
How it was run: (§4)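 RAW264.7 cells plated at 1-2 × 10^5 cells/mL and stimulated with 500 ng/mL LPS with or without peptide (0.5-64 µM) for 24 h at 37 °C. Controls were untreated cells and LPS alone. TNF-α in the supernatant measured by ELISA. NO measured by Griess reagent (1% sulfanilamide, 0.1% naphthylethylenediamine, 5% phosphoric acid).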

RAW264.7 [15] = test: Antiinflammatory activity against mouse RAW264.7 cells assessed as inhibition of LPS-induced TNF-alpha production at 0.5 to 64 uM measured after 24 hrs by […] ELISA; assay type: functional, cell-based; settings: dose 0.5-64 µM; how it was run: as §4
Staphylococcus aureus [16] = test: Antibacterial activity against Staphylococcus aureus ATCC 29213 assessed as bacterial growth inhibition incubated for 18 to 24 hrs in presence of 6 mM NH4Cl by microtiter broth dilution method (reference value: 0.43 to > 71.5 uM); assay type: functional; settings: time 18-24 hrs
Erythrocyte [17] = test: Hemolytic activity against human red blood cells assessed as hemoglobin release at 64 uM measured after 1 hr by microplate reader analysis; assay type: ADME, cell-based; how it was run: as §3
HepG2 [18] = test: Induction of cell cycle arrest in human HepG2 cells assessed as accumulation at S phase at 32 uM incubated for 24 hrs by annexin-V/FITC staining-based FACS flow cytometry analysis (reference value: 20.51 %); assay type: functional
HepG2 [19] = test: Induction of cell cycle arrest in human HepG2 cells assessed as accumulation at G2/M phase at 64 uM incubated for 24 hrs by annexin-V/FITC staining-based FACS flow cytometry analysis (reference value: 28.75 %); assay type: functional
Escherichia coli [20] = test: Induction of morphological changes in Escherichia coli O157:H7 CICC 21530 assessed as membrane creeping at 1 times MIC after 60 mins by SEM analysis; assay type: functional, organism-based

Row | Substance | MIC (Escherichia coli [1]) [µM] | MIC (Salmonella paratyphi [2]) [µM] | MIC [3] [µM] | MIC (Salmonella paratyphi [4]) [µM] | MIC (Vibrio parahaemolyticus) [µM] | MIC (Staphylococcus aureus [5]) [µM] | MIC (Staphylococcus aureus [6]) [µM] | MIC (Bacillus pumilus) [µM] | MIC (Candida albicans) [µM] | MHC10 (Erythrocyte [7]) [µM] | selectivity ratio [8] | MIC (Escherichia coli [9]) [µM] | MIC (Escherichia coli [10]) [µM] | MIC (Escherichia coli [11]) [µM] | MIC (Escherichia coli [12]) [µM] | MIC (Escherichia coli [13]) [µM] | Activity (Cell membrane) | Activity (RAW264.7 [14]) | Activity (RAW264.7 [15]) | MIC (Staphylococcus aureus [16]) [µM] | also measured
1 | H-WGRAFSRGVRRLARGGRG-NH2 | 31.8 | 15.9 | 15.9 | 15.9 | > 63.5 | 31.8 | 15.9 | > 63.5 | > 63.5 | > 63.54 | 2.16 | 15.9 | 3.97 | 7.94 | 7.94 | 15.9 | Active | Dose-dependent effect | Active | > 63.5 | Activity (Erythrocyte [17]): Non-Toxic
2 | H-WLRAFRRLVRRLARGLRR-NH2 | 1.7 | 0.43 | 0.85 | 0.43 | 1.7 | 0.43 | 0.43 | 0.85 | 3.4 | 27.22 | 59.1 | 3.4 | 0.85 | 0.85 | 0.85 | 3.4 | Active | Dose-dependent effect | Active | 0.43 | Activity (HepG2 [18]): 33.17%; Activity (HepG2 [19]): 5.67%; Activity (Erythrocyte [17]): Non-Toxic; Activity (Escherichia coli [20]): Active
3 | H-WGRAFSAGVHRLANGGNG-NH2 | > 70.1 | > 70.1 | > 70.1 | > 70.1 | > 70.1 | > 70.1 | 70.1 | > 70.1 | > 70.1 | > 70.09 | 1.08 | > 70.1 | > 70.1 | > 70.1 | > 70.1 | > 70.1 | Active | Dose-dependent effect | Active | > 70.1 | Activity (Erythrocyte [17]): Non-Toxic
4 | H-WLRAFRRLVRRLARLLRR-NH2 | 26.6 | 6.65 | 3.32 | 6.65 | 6.65 | 6.65 | 1.66 | 26.6 | 26.6 | 53.18 | 5.88 | > 53.2 | 1.66 | > 53.2 | > 53.2 | > 53.2 | Active | Dose-dependent effect | Active | 1.66 | Activity (Erythrocyte [17]): Non-Toxic
